Measurements: the EternaBench riboswitch data

System: MS2 coat protein
Assay: apparent Kd, MS2 coat protein; higher = weaker binding; RNA-MaP array; FMN 200 µM where present
Outline: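 The apparent Kd is reported as the median of filtered per-cluster binding-curve fits. To get these curves, designs transcribed by stalled E. coli RNA polymerase on Illumina sequencing-chip clusters were titrated with SNAP-549-labelled MS2 coat protein from 0.7 or 1.5 nM, doubling to 3 µM. Titrations were run without and then with constant ligand in 100 mM Tris-HCl pH 7.5, 80 mM KCl, 4 mM MgCl2, BSA, DTT, yeast tRNA and Tween-20, and green signal was normalised to red-channel RNA signal and control-cluster median Fmax.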

[1] = designed as: OFF switch for flavin mononucleotide, no ligand
[2] = ligand present: flavin mononucleotide, designed as: OFF switch for flavin mononucleotide
[3] = designed as: ON switch for flavin mononucleotide, no ligand
[4] = ligand present: flavin mononucleotide, designed as: ON switch for flavin mononucleotide

Sequence	apparent Kd [1]	apparent Kd [2]	apparent Kd [3]	apparent Kd [4]
CGAUAUGAUGCAGGAUAUCUAUCUUGAAUGAGGAGAGAAGGGCAAAGGGAGACAUAAGCCUUAUUACAUGAGGAUCACCCAUGU	13.3 nM	11.3 nM	–	–
GGUACUCAAAGAGUACCAAUACGAACAUGAGGAUCACCCAUGUAGGAUAUGCUACUCAAAGAGUAGCAGAAGGACAUGCGCCUA	18.2 nM	106 nM	–	–
GGGUACAUCGGAGGAUAUCAUGUAAAUACAUGAGGAUCACCCAUGUCGAUGGUGACAUCGGAGAUUGAGAAGGCCGAUGUACCG	–	–	245 nM	9.37 nM
AAUGGCGUCCAAGGAUAUCCUGACCGUUAACAUGAGGAUCACCCAUGUUGCCUAAAGGCGGCAUAGGAGAAGGUGGUACUCUGU	–	–	73.3 nM	124 nM
GCACUUUUAUUUGAACCGUUUCGAACAUGAGGAUCACCCAUGUAGGAUAUGCUAAAAGUUGUGAUGCAGAAGGACAUUAAGUGC	6.94 nM	7.5 nM	–	–
AAGAAGUGAGGAUAUGCUGCUCGUCACGAAAGUGAUGAGUAGCAGAAGGCACAUGAGGAUCACCCAUGUAAAGA	36.9 nM	55.4 nM	–	–
CGCUAAUUAAUUAUAUUAAUUAUACAGGAUAUGUAACAUGAGGAUCACCCAUGUAUUCAAUGUAAACAGAAGGGUAUAUUAGCG	10.7 nM	16.2 nM	–	–
CCAUAAAAGAUCCAAAUUUACAACAUGAGGAUCACCCAUGUGCAGGAUAUCGUGAAAGUAAAAUACGAGAAGGGCAAGAACUGC	300 nM	362 nM	–	–
GUCUUCCUAGGAUAUACAUGAGGAUCACCCAUGUAAAGUUUCGUCAAAGGAUAAUCGAGUAGAAGGAGGUGGAU	15 nM	17.2 nM	–	–
UUCAUCAAGGAAGGAUAUCUAUAUCCAACAUGAGGAUCACCCAUGUUGAGGAUCACCCAUGUAAAGGAGAAGGUUCAUAUAACU	–	–	58.1 nM	50.7 nM
GCUGCUAUCGCAGGAUAUUACAUGGGAAAUAAAACAUGAGGAUCACCCAUGUAAAAUAUCGUAAAUAAGAAGGGCGAUAGCAGC	–	–	84.6 nM	1180 nM
UGUCGGAGCAGAGGAUAUUACAUGAGGAUCACCCAUGUAUGAACCAAUAGCUGGAAACAGCAAUGUAAGAAGGCUGCUGCGACA	12.8 nM	182 nM	–	–
AUUCCUAAUGUUAGGAUAUGCGACGGGUGACCGUUGCAGAAGGAACAUGAGGAUCACCCAUGUUUAAUAAAAUC	17.3 nM	111 nM	–	–
AAAAGUAGAGGAUAUACAUGAGGAUCACCCAUGUAGAAAGGAAGUAUAUAUAUGGCGUGUAGAAGGCUGCAUGA	34.5 nM	32.2 nM	–	–
AAAAAGUCAGGAUAUAUCAAAAAAAAAGAAAAAAAAAAAAGAUAGAAGGGACAUGAGGAUCACCCAUGUAAAAA	50.9 nM	42.1 nM	–	–
GCGUUGAACGAGAAGGCCAAUACAUGAGGAUCACCCAUGUUAAGAUGUUUUGGAGGAUAUCGUACGUCGUCUCAUGAGCAACGC	6.21 nM	7.03 nM	–	–
UUCCUACAUGAGGAUCACCCAUGUCAGGAUAUCUCCUCGUCGCCAAUGGGCGACGAAUAGAGAAGGGACAGGAA	15 nM	16.7 nM	–	–
UGAUAGGACAGAGGAUAUACCGAUAGGAUCUACUAUCGAAUAAUCCUCACAUGAGGAUCACCCAUGUAGAAGGCUGUCCUAUCU	19.7 nM	144 nM	–	–
AAACAUGUCCGAGGAUAUCUGGAAACAUUUUCAAGAGAAGGCGGACAUGAGGAUCACCCAUGUCUCUCCUCAUCAACUACAUAU	8.09 nM	59.4 nM	–	–
GUCGGAAACGACAAAAGUAUGGAUCCAGAAGGCAUGAUACAUGAGGAUCACCCAUGUCUAAGACAUGAGGAUAUGGAUCCAUAC	–	–	13.7 nM	4.77 nM
UGUCGGAGCAGAGGAUAUUACAUGAGGAUCACCCAUGUAUGAACCAAUAGCUGGAAACAGCAAUGUAAGAAGGCUGCUCCGAAA	12.3 nM	176 nM	–	–

Sequence	apparent Kd [1]	apparent Kd [2]	apparent Kd [3]	apparent Kd [4]
AGCACGGGAUUGGAGGAUAUGUUGUUUGCAACAUGAGGAUCACCCAUGUCUGAGGCUGAAAAGCAGCAGAAGGCCGAUACAACCA	–	–	347 nM	71.5 nM
UAGUGAUUGCAAGGAUAUGCUUAUGUUUAAUUUUAUUUAUUAUCUAACAUGAGGAUCACCCAUGUGCAGAAGGUGCUUGAUUUG	–	–	63.4 nM	53.4 nM
ACCGGCGCUUACAUGAGGAUCACCCAUGUGCGCACUCGGGCACAGGAUAUCCAUGGUAAGUAUCGGGAGAAGGGUGAGAAGAAU	–	–	163 nM	309 nM
AGAAAUUAGUGAGGAUAUGCAUAAUAUUUAGCUGCAGAAGGCACGGACCACAAGACAUGAGGAUCACCCAUGUGGAAUAUAGAU	20.1 nM	23.4 nM	–	–
AACAAACAUGAGGAUCACCCAUGUCAGGAUAUCCGAAAUAAAGAAACAAUAAUAAUAAGGAGAAGGGACUAAAU	53.5 nM	55.5 nM	–	–
GCUUUACUGGUCAGGAUAUACAUUUGCUACUCUUUGUAGAAGGGACAUGAGGAUCACCCAUGUACUUUACAUUC	15.3 nM	16.6 nM	–	–
AAUGUUGAUGUGAGGAUAUACAUAGUUUGACCGUAGUAGAAGGCACAUGAGGAUCACCCAUGUAGAUGUUUGGU	12 nM	24.2 nM	–	–
UUCAGGGAUCAAGGAUAUCUAUACUCAUGCGGACAUGAGGAUCACCCAUGUUGAUUACCCAUGAGGGAGAAGGUGAACAUGAGG	–	–	31.3 nM	18.7 nM
CAUAACUUUGAUCUCUCCUACAUGAGGAUCACCCAUGUUGAGAGAAGGAGGCGGCAGAGUGCUGCCUAGGAUAUCUGAAGGGUC	6.19 nM	7.28 nM	–	–
AAGUCAGCAGGAUAUGCGAUGUUGGGCUAGGUAGCUUGACCACAUGAGGAUCACCCAUGUAGAAGGGCUGGCUA	17.4 nM	14 nM	–	–
CGUGUUGACGAAGGAUAUGGAUACAUGAGGAUCACCCAUGUAUAUUUUGUGAUCAUAUUUAUGAUCCAGAAGGUCGUUGACACG	56.9 nM	131 nM	–	–
ACAUGAGGAUCACCCAUGUAGAAUGAAGAAGGUAGAUACUUGAGGCUCACCCAUGUACAUGGGACUAAGGAUAUUCUAAUAAUU	–	–	42.7 nM	27.7 nM
GACUGGGCAGGAUAUACAUGAGGAUCACCCAUGUGUCUGCGUCAGGCACGUGUAGACGGUAGAAGGGCCUACAC	11.6 nM	13.6 nM	–	–
AAAGAGUCAGGAUAUUCGUAUAGAGUAGCGCGACUCUAUACGAAGAAGGGACAUGAGGAUCACCCAUGUAAAAA	28.1 nM	45.6 nM	–	–
AAUAAACAUGAGGAUCACCCAUGUGAGGAUAUGGUAUUAUUUGGACAGUUAUGAUAUACCAGAAGGCACAAAUA	28 nM	46.8 nM	–	–
AGCAACAUGAGGAUCACCCAUGUUGGUUCGAAAACGGACUCACAGGAUAUGCAACGUGAUCGUUUGCAGAAGGGUGCGUCCUCA	–	–	18.4 nM	28.4 nM
CACCGCGACAAUGCGGUGUCACAUGAGGAUCACCCAUGUUCACAGGAUAUGCGAUAGCCAACGAAGCAGAAGGGUGAUUACUUA	–	–	32.3 nM	172 nM
AAGUUAUAUACAUGAGGAUCACCCAUGUCAAAGGGAGUAAUCAGAAGGUACUAUUCAAUAAUUAGUAAGGAUAUGAAUUUUUAG	–	–	39.5 nM	30.6 nM
CCUCUACAUGAGGAUCACCCAUGUGAGGAUAUCUCGGAGCAGCCAAUUAAAGCGCUCCAGAGAAGGCACGUGUA	17.9 nM	25.2 nM	–	–
GUCAGCGCGUGAGGAUAUACAACACUGCUUCGGCAGUGUAUUAAGAUCACAUGAGGAUCACCCAUGUAGAAGGCACGAGCUGAU	14 nM	263 nM	–	–
AGUUGACGAGAAGGAUAUCCGAACCUUUAAAGAGGAGAAGGUCUAUCAACAUGAGGAUCACCCAUGUACAUCGCUCGGGUGUCC	82.2 nM	306 nM	–	–
